# Assay results published in ChEMBL document CHEMBL3227967, “Quantitative structure-activity relationships in 1-aryl-2-(alkylamino)ethanol antimalarials” (J Med Chem, 1979).
# Assays:
# [1] = Lipophilicity, log P of the compound in 0.1 N HCl solution; type: physicochemical; settings: 0.1 N HCl solution; read-out: logP
# In short: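 Partition coefficients of the hydrochloride salts were measured from 0.1 N HCl solution unless a footnote says otherwise. Some entries were not measured. They were calculated by adding the Δlog P of the corresponding phenanthrene analogues to the measured log P of a reference hydrochloride.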
# Plasmodium berghei = assay: Antimalarial activity against Plasmodium berghei; type: functional
smiles,measurement,setting,value
CCCCN(CCCC)CC(O)c1cc(-c2ccc(Cl)cc2)c2cc(OC)c(Cl)cc2n1 (stereo unspecified),logP,[1],4.4
CCCCCCCN(CCCCCCC)CC(O)c1ccc(Cl)c2c(C)ccnc12 (stereo unspecified),logP,[1],5.25
CCCCCCCCN(CCCCCCCC)CC(O)c1cc(-c2ccc(Cl)c(Cl)c2)nc2ccc(OC)cc12 (stereo unspecified),logP,[1],8.34
CCCCN(CCCC)CC(O)c1cc(OC)c2cc(Cl)cc(Cl)c2n1 (stereo unspecified),logP,[1],2.44
CCCCNCC(O)c1cc(-c2ccccc2)nc(-c2ccccc2)c1 (stereo unspecified),logP,[1],3.47
CCCCN(CCCC)CC(O)c1cc(-c2ccc(Cl)cc2)c2cc(-c3ccccc3)ccc2n1 (stereo unspecified),logP,[1],5.67
CCCCCNCC(O)c1cc2ccccc2c2ccccc12 (stereo unspecified),logP,[1],2.8
OC(CN1C=CN(c2ccccc2)C=C1)c1cc(-c2ccc(Cl)cc2)nc2cc(Cl)ccc12 (stereo unspecified),logP,[1],5.4
CCCNCC(O)c1cc(-c2ccccc2)nc2ccccc12 (stereo unspecified),logP,[1],1.43
CCCCCCCN(CCCCCCC)CC(O)c1cc(-c2ccccc2)nc2ccccc12 (stereo unspecified),logP,[1],5.51
OC(c1cc(-c2ccccc2)nc(-c2ccccc2)c1)C1CCCCN1 (stereo unspecified),logP,[1],3.18
OC(CN1CCCCCC1)c1cccc2ccc(-c3ccccc3)nc12 (stereo unspecified),logP,[1],2.91
OC(CC1CCCCN1)c1ccnc2ccccc12 (stereo unspecified),logP,[1],0.05
CCCCN(CCCC)CC(O)c1cc(-c2cccc(O)c2)nc2c(Cl)cc(Cl)cc12 (stereo unspecified),logP,[1],3.75
CCCCN(CCCC)CC(O)c1cc(Cl)cc2cccnc12 (stereo unspecified),logP,[1],1.75
OC(CC1CCCCN1)c1cc(C(F)(F)F)nc2ccccc12 (stereo unspecified),logP,[1],0.93
OC(CN1CCCCC1)c1cc2ccccc2c2sccc12 (stereo unspecified),logP,[1],1.73
OCCN(CC(O)c1cc2ccccc2c2ccccc12)C1CCCCC1 (stereo unspecified),logP,[1],2
CCNCC(O)c1cc2ccccc2c2ccccc12 (stereo unspecified),logP,[1],1.42
CN(C)CC(O)c1cc(-c2ccccc2)nc(-c2ccccc2)c1 (stereo unspecified),logP,[1],2.25
N#CCCN(CC(O)c1cc2ccccc2c2ccccc12)C1CCCCC1 (stereo unspecified),logP,[1],2.27
CNCC(O)c1cc(-c2ccccc2)nc2ccccc12 (stereo unspecified),logP,[1],0.55
CCCCNCC(O)c1cc(-c2ccccc2)nc2ccccc12 (stereo unspecified),logP,[1],1.87
CCCCN(CCCC)CC(O)c1c(OC)c2ccccc2c2ccccc12 (stereo unspecified),logP,[1],2.55
CCCCCNCC(O)c1cc(-c2ccccc2)nc2ccccc12 (stereo unspecified),logP,[1],2.37
OC(CC1CC2CCC(CC2)C1)c1cc2ccccc2c2cc(Br)ccc12 (stereo unspecified),logP,[1],3.74
OC(c1cc(-c2ccccc2)nc2ccccc12)C1CCCCN1 (stereo unspecified),logP,[1],1.58
CN1CCN(CC(O)c2cc(-c3ccccc3)nc3c(Cl)cc(Cl)cc23)CC1 (stereo unspecified),log(1/C),Plasmodium berghei,2.48
CCC(C)N(C)CC(O)c1cc(-c2ccc(Cl)cc2)nc(-c2ccc(Cl)cc2)c1 (stereo unspecified),log(1/C),Plasmodium berghei,3.59
CCCCCN(CCCCC)CC(O)c1cc2ccc(Cl)c(Cl)c2c2cc(C(F)(F)F)ccc12 (stereo unspecified),log(1/C),Plasmodium berghei,4.26
CCCCNCCC(O)c1c2ccccc2c(Cl)c2cc(C(F)(F)F)ccc12 (stereo unspecified),log(1/C),Plasmodium berghei,3
CCCCCCCN(CCCCCCC)CCC(O)c1cc2ccccc2c2ccccc12 (stereo unspecified),log(1/C),Plasmodium berghei,3
CCCCCCN(CCCCCC)CC(O)c1cc(-c2ccc(Cl)cc2)nc2c(C)cc(C)cc12 (stereo unspecified),log(1/C),Plasmodium berghei,3.75
CCN(CC)CC(O)c1cc(-c2ccc(OC)cc2)nc2cc(Cl)c(OC)cc12 (stereo unspecified),log(1/C),Plasmodium berghei,2.92
CCCCN(CCCC)CC(O)c1cc(C23CC4CC(CC(C4)C2)C3)nc2c(C(F)(F)F)cccc12 (stereo unspecified),log(1/C),Plasmodium berghei,3.59
NC(=O)c1cc(C(O)CC2CCCCN2)c2cccc(C(F)(F)F)c2n1 (stereo unspecified),log(1/C),Plasmodium berghei,2.42
OC(CC1CCCCN1)c1c2c(nc3c(Cl)cc(Cl)cc13)-c1cccc(Cl)c1CC2 (stereo unspecified),log(1/C),Plasmodium berghei,3.6
CCCCNCCC(O)c1c2ccccc2c(Cl)c2ccccc12 (stereo unspecified),log(1/C),Plasmodium berghei,2.49
CCCCCN(CCCCC)CC(O)c1cccc2c1cc(Cl)c1ccccc12 (stereo unspecified),log(1/C),Plasmodium berghei,2.14
CCN(CC)CC(O)c1cc(-c2ccc(Cl)cc2)nc(-c2ccc(Cl)cc2)c1 (stereo unspecified),log(1/C),Plasmodium berghei,3.19
CCCCCCCN(CCCCCCC)CC(O)c1cc2ccccc2c2ncccc12 (stereo unspecified),log(1/C),Plasmodium berghei,2.25
CCN(CC)CC(O)c1cc(-c2ccc(Br)cc2)nc(-c2ccc(Br)cc2)c1 (stereo unspecified),log(1/C),Plasmodium berghei,3.13
CCCCCCCCN(CCCCCCCC)CC(O)c1ccnc2ccccc12 (stereo unspecified),log(1/C),Plasmodium berghei,2.44
CCCCN(CCCC)CC(O)c1cc(OCC)nc2ccccc12 (stereo unspecified),log(1/C),Plasmodium berghei,2.24
CCCCN(CCCC)CC(O)c1cc(-c2ccc(F)cc2)nc2c(Cl)cc(Cl)cc12 (stereo unspecified),log(1/C),Plasmodium berghei,3.98
CCCCN(CCCC)CC(O)c1cc2cc(Br)ccc2c2cc(S(C)(=O)=O)ccc12 (stereo unspecified),log(1/C),Plasmodium berghei,3.43
CCCNCC(O)c1cc2ccc(C(F)(F)F)cc2c2cc(C(F)(F)F)ccc12 (stereo unspecified),log(1/C),Plasmodium berghei,4.48
CCCCCCCN(CCCCCCC)CC(O)c1cc2ccc(C(F)(F)F)cc2c2sccc12 (stereo unspecified),log(1/C),Plasmodium berghei,3.36
CCOC(CCCNCC(O)c1cc2ccc(C(F)(F)F)cc2c2cc(C(F)(F)F)ccc12)OCC (stereo unspecified),log(1/C),Plasmodium berghei,3.55
CCCCCCCN(CCCCCCC)CCC(O)c1cc2ccc(C(F)(F)F)cc2c2cc(C(F)(F)F)ccc12 (stereo unspecified),log(1/C),Plasmodium berghei,3.2
OC(CC1CCCCN1)c1cc(-c2ccccc2)nc2cc(Cl)ccc12 (stereo unspecified),log(1/C),Plasmodium berghei,2.72
CCCCN(CCCC)CC(O)c1cc(C2(C)CCCC2)nc2c(Cl)cc(Cl)cc12 (stereo unspecified),log(1/C),Plasmodium berghei,2.66
Cc1ccc(-c2cc(C(O)CC3CCCCN3)c3cc(F)ccc3n2)cc1 (stereo unspecified),log(1/C),Plasmodium berghei,2.34
CCCC[N+]([O-])(CCCC)CC(O)c1cc(-c2ccc(Cl)cc2)nc(-c2ccc(Cl)cc2)c1 (stereo unspecified),log(1/C),Plasmodium berghei,3.57
OC(CC1CCCCN1)c1cc2ccc(C(F)(F)F)cc2c2cc(Cl)c(Cl)cc12 (stereo unspecified),log(1/C),Plasmodium berghei,4.02
OC(CC1CCCCN1)c1cc(-c2ccccc2)nc2ccccc12 (stereo unspecified),log(1/C),Plasmodium berghei,2.37
Cc1ccc2c(C(O)CC3CCCCN3)cc3ccccc3c2c1 (stereo unspecified),log(1/C),Plasmodium berghei,2.83
CCCCCCCN(CCCCCCC)CC(O)c1cc2c(Cl)cc(Cl)cc2c2ccsc12 (stereo unspecified),log(1/C),Plasmodium berghei,3
OC(CC1CCCCN1)c1cc2cc(Br)ccc2c2cc(C(F)(F)F)ccc12 (stereo unspecified),log(1/C),Plasmodium berghei,3.96
OC(CC1CCCCN1)c1cc2cc(Cl)ccc2c2c(C(F)(F)F)cccc12 (stereo unspecified),log(1/C),Plasmodium berghei,4.05
Cc1ccc(Oc2cc(C(O)CC3CCCCN3)c3cc(C)ccc3n2)cc1 (stereo unspecified),log(1/C),Plasmodium berghei,2.35
CCCCN(CCCC)CC(O)c1nc(-c2ccc(Cl)cc2)nc2ccccc12 (stereo unspecified),log(1/C),Plasmodium berghei,2.85
CCC(CC)NCC(O)c1cc2ccc(C(F)(F)F)cc2c2cc(C(F)(F)F)ccc12 (stereo unspecified),log(1/C),Plasmodium berghei,4.2
COc1cc2c(C(O)CC3CCCCN3)cc(-c3ccc(Cl)c(Cl)c3)cc2cc1Cl (stereo unspecified),log(1/C),Plasmodium berghei,3.14
CCCN(CCC)CCC(O)c1cc2ccc(C(F)(F)F)cc2c2cc(C(F)(F)F)ccc12 (stereo unspecified),log(1/C),Plasmodium berghei,4.23
CC(C)(C)NCC(O)c1cc(C(F)(F)F)nc2c(C(F)(F)F)cccc12 (stereo unspecified),log(1/C),Plasmodium berghei,2.64
CCCCN(CCCC)CC(O)c1cc2ccc(C(F)(F)F)cc2c2cc(C)sc12 (stereo unspecified),log(1/C),Plasmodium berghei,2.52
OC(CC1CCCNC1)c1cc2ccc(C(F)(F)F)cc2c2cc(C(F)(F)F)ccc12 (stereo unspecified),log(1/C),Plasmodium berghei,3.89
OC(CC1CCCCN1)c1cc2cccc(C(F)(F)F)c2c2ccc(Cl)cc12 (stereo unspecified),log(1/C),Plasmodium berghei,3.66
CCCCN(CCCC)CC(O)c1cccc2cc3cc(Cl)c(Cl)cc3cc12 (stereo unspecified),log(1/C),Plasmodium berghei,2.48
CCCCN(CCCC)CC(O)c1cc(-c2ccc(Cl)cc2)nc2cc3c(cc12)OCO3 (stereo unspecified),log(1/C),Plasmodium berghei,2.99
CCCCCCCN(CCCCCCC)CC(O)c1c(Br)ccc2c1ccc1ccccc12 (stereo unspecified),log(1/C),Plasmodium berghei,2.5
Cc1cccc2c(C(O)CC3CCCCN3)cc(C(F)(F)F)nc12 (stereo unspecified),log(1/C),Plasmodium berghei,2.93
OC(CC1CCCCN1)c1cc2c(Cl)cc(Cl)cc2c2cc(Br)ccc12 (stereo unspecified),log(1/C),Plasmodium berghei,3.81
CCCCN(CCCC)CC(O)c1cc2c(Cl)c(Cl)ccc2c2cc(C(F)(F)F)ccc12 (stereo unspecified),log(1/C),Plasmodium berghei,3.55
OC(CC1CCCCN1)c1cc(-c2ccc(Cl)cc2)nc2c(C(F)(F)F)cccc12 (stereo unspecified),log(1/C),Plasmodium berghei,4.45
CCCN(CCC)CC(O)c1cc2cc(Cl)ccc2c2cc(Cl)ccc12 (stereo unspecified),log(1/C),Plasmodium berghei,4.06
CCCCCCN(CCCCCC)CC(O)c1cc(-c2ccccc2)nc2c(Cl)cc(Cl)cc12 (stereo unspecified),log(1/C),Plasmodium berghei,3.35
CCCCN(CCCC)CC(O)c1cc2ccccc2c2cc(Cl)ccc12 (stereo unspecified),log(1/C),Plasmodium berghei,2.77
OC(CC1CCCCN1)c1cc(Oc2ccc(Cl)cc2)nc2ccc(Cl)cc12 (stereo unspecified),log(1/C),Plasmodium berghei,3.23
CCCCN(CCCC)CC(O)c1cc(/C=C/c2ccc(Cl)cc2)nc(/C=C/c2ccc(Cl)cc2)c1 (stereo unspecified),log(1/C),Plasmodium berghei,4.18
CCN(CC)CC(O)c1cc2ccc(Cl)cc2nc1-c1ccc(Cl)cc1 (stereo unspecified),log(1/C),Plasmodium berghei,2.11
CCCCCCCN(CCCCCCC)CC(O)c1c2ccccc2c(Cl)c2ccccc12 (stereo unspecified),log(1/C),Plasmodium berghei,3.7
CCCCN(CCCC)CC(O)c1cc2ccccc2c2cc(F)ccc12 (stereo unspecified),log(1/C),Plasmodium berghei,2.58
CCCCCCCN(CCCCCCC)CC(O)c1cc(-c2ccc(F)cc2)nc(-c2ccc(F)cc2)c1 (stereo unspecified),log(1/C),Plasmodium berghei,2.55
CCN(CC)CC(O)c1cc(-c2ccc(Cl)c(Cl)c2)nc(-c2ccc(Cl)c(Cl)c2)c1 (stereo unspecified),log(1/C),Plasmodium berghei,3.04
OC(CNC12CC3CC(CC(C3)C1)C2)c1cc(-c2ccc(Cl)cc2)nc(-c2ccc(Cl)cc2)c1 (stereo unspecified),log(1/C),Plasmodium berghei,3.23
CCCCCCCN(CCCCCCC)CC(O)c1cc2ccc(C(F)(F)F)cc2c2cc(Cl)ccc12 (stereo unspecified),log(1/C),Plasmodium berghei,2.9
CCCCCCCN(CCCCCCC)CC(O)c1cc2c(Cl)cc(Cl)cc2c2ncccc12 (stereo unspecified),log(1/C),Plasmodium berghei,2.86
OC(CC1CCCCN1)c1cc(Oc2ccc(Cl)c(Cl)c2)nc2c(Cl)cc(Cl)cc12 (stereo unspecified),log(1/C),Plasmodium berghei,4.1
CCCCCCCN(CCCCCCC)CC(O)c1cc(-c2ccc(Cl)c(Cl)c2)cc2cc(Cl)ccc12 (stereo unspecified),log(1/C),Plasmodium berghei,2.6
